In ChEMBL document CHEMBL1132490, “Improving the nicotinic pharmacophore with a series of (Isoxazole)methylene-1-azacyclic compounds: synthesis, structure-activity relationship, and molecular modeling” (J Med Chem, 1999):

Tests used:
[1] = molecular target: Muscarinic acetylcholine receptor; experiment: In vitro displacement of [3H]oxotremorine-M from muscarinic acetylcholine receptor in rat brain cortex; assay type: tissue-based
[2] = molecular target: Neuronal acetylcholine receptor; experiment: In vitro displacement of [3H]methylcarbamylcholine from nicotinic acetylcholine receptor in rat brain cortex; assay type: tissue-based
Procedure, shortened: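 Male Mol:WIST rat cerebral cortex (fresh or frozen), homogenised in 50 mM Tris-HCl pH 7.4 with 120 mM NaCl, 5 mM KCl, 2 mM CaCl2, 1 mM MgCl2, spun 40000g 10 min; pellet resuspended. Incubated with [3H]MCC (2 nM final) and test salt, 60 min at 0 °C; GF/B filtration (0.5% PEI), scintillation counting. IC50 by nonlinear regression.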

SMILES | IC50 [1] | IC50 [2]
Cc1cc(/C=C2/CCN(C)C2)on1 | 4.42 µM | 0.783 µM
Cc1cc(/C=C2/CN3CCCC2C3)on1 (configuration not stated) | 1.57 µM | 0.053 µM
Cc1cc(/C=C2\CCN(C)C2)on1 | 15.7 µM | > 1 µM
Cc1cc(/C=C2\CCCNC2)on1 | 6.95 µM | > 1 µM
COCc1cc(/C=C2/CN3CCC2CC3)on1 | 4 µM | > 1 µM
Cc1cc(/C=C2\CCCN(C)C2)on1 | 9.54 µM | > 1 µM
CC(C)c1cc(/C=C2/CN3CCC2CC3)on1 | 2.28 µM | > 1 µM
CCc1cc(/C=C2\CN3CCC2CC3)on1 | 0.566 µM | 0.1 µM
Cc1cnoc1/C=C1\CN2CCC1C2 (configuration not stated) | 0.019 µM | 0.00032 µM
CC(C)c1cc(/C=C2\CN3CCC2CC3)on1 | 0.911 µM | 0.107 µM
C/C(=C1/CN2CCC1CC2)c1cc(C)no1 | 2.263 µM | 0.715 µM
Cc1cc(/C=C2/CCCNC2)on1 | 7.22 µM | 0.087 µM
Cc1cc(/C=C2/CCNC2)on1 | 3.29 µM | > 1 µM
Cc1cc(/C=C2/CN3CCC2C3)on1 (configuration not stated) | 1.02 µM | 0.023 µM
Cc1cc(/C=C2\CN3CCC2C3)on1 (configuration not stated) | 0.276 µM | 0.029 µM
Cc1cc(/C=C2/CN3CCC2CC3)on1 | 1.81 µM | 0.504 µM
CCCc1cc(/C=C2/CN3CCC2CC3)on1 | 1.93 µM | > 1 µM
COCc1cc(/C=C2\CN3CCC2CC3)on1 | 1.47 µM | 0.218 µM
C(=C1/CN2CCC1CC2)/c1ccno1 | 0.312 µM | 0.00165 µM
Cc1cnoc1/C=C1\CN2CCC1CC2 | 0.418 µM | 0.0032 µM
Cc1cc(/C(F)=C2\CN3CCC2CC3)on1 | 1.45 µM | 0.255 µM
CCc1cc(/C=C2/CN3CCC2CC3)on1 | 0.867 µM | > 1 µM
Cc1noc(/C=C2/CN3CCC2CC3)c1C | 0.373 µM | > 1 µM
Cc1cc(C=C2CNC2)on1 | 19.3 µM | > 1 µM
Cc1cc(/C=C2/CCCN(C)C2)on1 | 5.76 µM | > 1 µM
CCCc1cc(/C=C2\CN3CCC2CC3)on1 | 0.852 µM | 0.167 µM
Cc1cc(/C=C2\CN3CCC2CC3)on1 | 0.658 µM | 0.0039 µM
Cc1cc(/C=C2\CN3CCCC2C3)on1 (configuration not stated) | 0.898 µM | 0.13 µM
Clc1ccc(C2CC3CCC2N3)cn1 (racemic) [EPIBATIDINE] | > 0.001 µM | 
